Assay results gathered from unrelated publications.
Observed: cell growth or viability

CCCCC(=O)Nc1ccc(-c2ccc3ncn(CC4CC4)c(=O)c3c2)cn1
IC50 (HCC827; CCK-8; 72 h): 0.056 µM

CC(C)=CCc1ncc(/C=C2\NC(=O)[C@H](C(C)C)NC2=O)[nH]1
IC50 (ASPC1; SRB): > 15 µM

NCc1ccc(-c2nn(Cc3ccncc3)c3ccccc23)o1
IC50 (HuCCT-1; ATP luminescence): > 46 µM

CCCCn1cnc2ccc(-c3ccc(NC(=O)Nc4ccccc4)nc3)cc2c1=O
IC50 (HCC827; CCK-8; 72 h): 0.98 µM

O=C1CS/C(=N\c2cc(C(F)(F)F)ccc2-c2nnc(N3C(=O)CS/C3=N\c3ccc(-c4ccccc4)cc3)s2)N1c1ccc(-c2ccccc2)cc1
IC50 (WI-38; MTT): 94.7 µM

O=C(Nc1ccc(-c2ccc3ncn(Cc4ccc5c(c4)OCO5)c(=O)c3c2)cn1)c1ccccc1
IC50 (HCC827; CCK-8; 72 h): 8.81 µM

COc1cccc2c1C(=O)c1c(O)c3c(c(O)c1C2=O)C[C@@](O)(C(=O)CO)C[C@@H]3O[C@H]1C[C@H](N)[C@H](O)[C@H](C)O1
IC50 (HuCCT-1; 96 h): 0.0249 µM

O=C1CSC(=Nc2cc([N+](=O)[O-])ccc2[N+](=O)[O-])N1c1nnc(-c2ccc(C(F)(F)F)cc2N=C2SCC(=O)N2c2cc([N+](=O)[O-])ccc2[N+](=O)[O-])s1
IC50 (WI-38; MTT): 89.2 µM

COc1cccc2c1C(=O)c1c(O)c3c(c(O)c1C2=O)C[C@@](O)(C(=O)CO)C[C@@H]3O[C@H]1C[C@H](N)[C@H](O)[C@H](C)O1
IC50 (HPAF-II; ATP luminescence; 72 h): 0.7 µM

COc1cccc(N=C2SCC(=O)N2c2nnc(-c3ccc(C(F)(F)F)cc3N=C3SCC(=O)N3c3cccc(OC)c3)s2)c1
IC50 (WI-38; MTT): 82.1 µM

CC1(P2(=O)CCCCC2)C=CCC=C1
IC50 (HaCaT; MTT; 72 h): > 100 µM

O=C1CS/C(=N\c2ccccc2Cl)N1c1nnc(-c2ccc(C(F)(F)F)cc2/N=C2\SCC(=O)N2c2ccccc2Cl)s1
IC50 (WI-38; MTT): 49.2 µM

CCCCn1cnc2ccc(-c3ccc(NC(=O)Nc4ccc(C)cc4)nc3)cc2c1=O
IC50 (HCC827; CCK-8; 72 h): 9.15 µM

OCc1ccc(-c2nn(Cc3ccccn3)c3cccnc23)o1
IC50 (HuCCT-1; ATP luminescence): > 46 µM

C=CC(C)(C)c1[nH]cnc1/C=C1/NC(=O)[C@H](C(C)C)NC1=O
IC50 (ASPC1; SRB): > 15 µM

OCc1ccc(-c2nn(Cc3ccncc3)c3cccnc23)o1
IC50 (HuCCT-1; ATP luminescence): > 46 µM

CCCCn1cnc2ccc(-c3ccc(NC(=O)Nc4ccc(CC)cc4)nc3)cc2c1=O
IC50 (HCC827; CCK-8; 72 h): > 10 µM

OCc1ccc(-c2nn(Cc3ccccc3)c3ccccc23)o1
IC50 (HuCCT-1; ATP luminescence): > 46 µM

CCCn1cnc2ccc(-c3ccc(NC(=O)CNC(C)C)nc3)cc2c1=O
IC50 (HCC827; CCK-8; 72 h): > 10 µM
